Source: ChEMBL document CHEMBL4414568, “Development of Novel Irreversible Pyruvate Kinase M2 Inhibitors” (J Med Chem, 2019)
Active and inactive are the calls of the source. The rule behind the calls is not given here.

Tests used:
NCI-H157 = experiment: Antiproliferative activity against human NCI-H157 cells expressing wild type EGFR assessed as reduction in cell viability incubated for 24 hrs by MTT assay; assay type: functional, cell-based; conditions: NCI-H157, 24 h
In short: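 Cells seeded at 3,500 per well in 10% FBS and left overnight, then exposed to test agent or vehicle in 5% FBS for 24 h. MTT added for 1 h, then medium swapped for DMSO and absorbance read at 560 nm. Viability given as percent of vehicle-treated control. Run in triplicate.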

[1] = biological target: T1, ATP-citrate synthase (Homo sapiens) (UniProt P53396); experiment: Binding affinity to ACYL in human PC9 cells incubated for 1 hr by ABPP-SILAC assay; assay type: cell-based
T1 sequence (whole entry): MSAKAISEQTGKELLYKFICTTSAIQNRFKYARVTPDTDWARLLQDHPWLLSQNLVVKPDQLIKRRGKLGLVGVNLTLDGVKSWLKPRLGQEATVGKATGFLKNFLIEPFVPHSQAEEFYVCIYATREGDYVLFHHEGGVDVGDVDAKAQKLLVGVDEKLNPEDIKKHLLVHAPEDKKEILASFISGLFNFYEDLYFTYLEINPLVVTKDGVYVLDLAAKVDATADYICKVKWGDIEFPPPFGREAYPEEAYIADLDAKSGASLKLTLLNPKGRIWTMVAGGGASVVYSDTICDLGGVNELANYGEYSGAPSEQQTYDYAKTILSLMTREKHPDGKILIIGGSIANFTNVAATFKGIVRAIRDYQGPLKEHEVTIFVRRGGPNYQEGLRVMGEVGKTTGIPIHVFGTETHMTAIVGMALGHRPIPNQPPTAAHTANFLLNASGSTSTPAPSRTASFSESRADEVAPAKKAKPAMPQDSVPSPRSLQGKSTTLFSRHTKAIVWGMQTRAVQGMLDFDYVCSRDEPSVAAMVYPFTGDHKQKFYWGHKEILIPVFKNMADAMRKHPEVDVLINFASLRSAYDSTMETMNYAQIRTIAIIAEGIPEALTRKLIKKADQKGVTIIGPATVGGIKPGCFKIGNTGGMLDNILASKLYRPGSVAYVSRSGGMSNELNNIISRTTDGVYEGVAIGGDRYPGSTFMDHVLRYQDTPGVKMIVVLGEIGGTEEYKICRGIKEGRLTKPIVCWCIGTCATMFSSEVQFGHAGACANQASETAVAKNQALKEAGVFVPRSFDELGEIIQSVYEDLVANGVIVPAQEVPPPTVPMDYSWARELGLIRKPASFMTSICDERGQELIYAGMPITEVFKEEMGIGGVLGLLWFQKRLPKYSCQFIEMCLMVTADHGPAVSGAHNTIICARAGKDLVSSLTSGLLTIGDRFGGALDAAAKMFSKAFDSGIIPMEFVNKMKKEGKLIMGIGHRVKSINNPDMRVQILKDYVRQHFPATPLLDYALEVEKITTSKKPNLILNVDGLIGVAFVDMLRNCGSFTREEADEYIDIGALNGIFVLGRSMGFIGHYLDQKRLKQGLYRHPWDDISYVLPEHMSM
In short: (§1)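 PC-9 cells passaged at least six times in SILAC DMEM with 10% dialyzed FBS plus 100 µg/mL light or 13C/15N-labeled Arg/Lys. Heavy cells got ABPP probe (1 µM) and light cells DMSO, 1 h at 37 °C. Cells mixed 1:1, sonicated, spun at 100,000g, protein normalized to 1 mg/mL. Click biotin-azide, streptavidin bead pulldown 16 h at 4 °C, SDS-PAGE, on-bead trypsin digestion, LC-MS/MS.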

[2] = biological target: T2, Malonate--CoA ligase ACSF3, mitochondrial (Homo sapiens) (UniProt Q4G176); experiment: Binding affinity to ACSF3 in human PC9 cells incubated for 1 hr by ABPP-SILAC assay; assay type: cell-based; in short: as §1
T2 sequence (whole entry): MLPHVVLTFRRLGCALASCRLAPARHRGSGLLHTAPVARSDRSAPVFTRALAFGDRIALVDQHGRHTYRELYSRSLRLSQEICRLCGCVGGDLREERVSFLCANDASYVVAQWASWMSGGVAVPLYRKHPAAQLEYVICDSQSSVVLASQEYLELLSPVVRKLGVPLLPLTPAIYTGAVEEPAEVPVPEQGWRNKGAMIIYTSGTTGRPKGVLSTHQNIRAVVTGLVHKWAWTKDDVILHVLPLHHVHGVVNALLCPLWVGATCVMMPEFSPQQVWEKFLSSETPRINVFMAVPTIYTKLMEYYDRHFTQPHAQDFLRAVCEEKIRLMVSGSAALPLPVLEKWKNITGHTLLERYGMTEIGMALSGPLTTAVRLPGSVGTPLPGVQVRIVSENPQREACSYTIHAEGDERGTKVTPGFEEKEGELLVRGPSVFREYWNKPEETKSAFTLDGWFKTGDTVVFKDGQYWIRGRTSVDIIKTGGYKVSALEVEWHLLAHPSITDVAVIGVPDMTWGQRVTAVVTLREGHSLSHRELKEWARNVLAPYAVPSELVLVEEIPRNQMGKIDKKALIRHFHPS

Pyruvate kinase PKM [3] = biological target: T3, Pyruvate kinase PKM (Homo sapiens, UniProt P14618); experiment: Inhibition of PKM2 in human PC9 cells at 0.25 uM using PEP as substrate incubated for 6 hrs by OxiRed probe-based colorimetric analysis; assay type: cell-based
T3 sequence (P14618 2-531 limits assumed): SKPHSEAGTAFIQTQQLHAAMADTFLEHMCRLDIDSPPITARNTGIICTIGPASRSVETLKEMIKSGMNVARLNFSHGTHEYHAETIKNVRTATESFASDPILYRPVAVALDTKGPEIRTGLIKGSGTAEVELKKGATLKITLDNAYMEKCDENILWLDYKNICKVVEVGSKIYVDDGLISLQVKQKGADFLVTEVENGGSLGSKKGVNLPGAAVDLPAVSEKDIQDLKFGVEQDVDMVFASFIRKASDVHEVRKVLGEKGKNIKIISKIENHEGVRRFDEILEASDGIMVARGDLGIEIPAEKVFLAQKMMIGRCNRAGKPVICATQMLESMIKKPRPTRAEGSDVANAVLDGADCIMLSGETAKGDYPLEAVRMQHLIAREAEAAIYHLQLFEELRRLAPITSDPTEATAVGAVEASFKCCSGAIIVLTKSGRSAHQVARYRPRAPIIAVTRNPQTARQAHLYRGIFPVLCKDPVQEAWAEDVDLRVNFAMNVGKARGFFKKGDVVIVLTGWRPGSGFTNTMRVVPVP
In short: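 PC-9 cells seeded at 5 × 10^5 cells/mL, after 24 h given 0.25 µM compound or DMSO for 6 h. Lysate pyruvate kinase activity read with a colorimetric kit measuring H2O2 made from PEP and […] through PK and then pyruvate oxidase. n = 3.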

Pyruvate kinase PKM [4] = biological target: T3, Pyruvate kinase PKM; experiment: Inhibition of PKM2 in human PC9 cells assessed as reduction in beta-catenin expression incubated for 24 hrs by Western blot analysis; assay type: cell-based
In short: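 PC-9 cells seeded at 5 × 10^5 cells/mL; after 24 h given 0–1 µM compound or DMSO for 24 h. Lysates run on 10% SDS-PAGE, transferred to nitrocellulose, probed for PKM2, EGFR, p-STAT3, STAT3, p-β-catenin, β-catenin and β-actin with HRP secondaries, ECL detection.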

- IC50 (NCI-H157): > 2000 nM
- Activity [1]: Active
- Activity [2]: Active
- inhibition (Pyruvate kinase PKM [3]): Active
- inhibition (Pyruvate kinase PKM [4]): Dose-dependent effect
Structure (SMILES): C#CC(=O)Nc1ccc(-n2nc(CCC(=O)NC)cc2-c2ccc(-c3ccc(C(F)(F)F)cc3)cc2)cc1
